Here are results for 4 compounds from ChEMBL document CHEMBL1141378, “Structures of steroidal alkaloid oligoglycosides, robeneosides A and B, and antidiabetogenic constituents from the Brazilian medicinal plant Solanum lycocarpum” (2007).

Test [1] relates to Rattus norvegicus. As to the kind of experiment: Inhibition of increase in serum glucose level in sucrose-loaded Wistar rat at 125 mg/kg, po after 2 hrs. In kind it is functional. An outline of the steps:
(§1)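 Male Wistar rats (about 130-150 g) fasted 20-24 h, water allowed. Test sample suspended in 5% acacia solution, given orally at 10 mL/kg; controls get vehicle. Thirty minutes later, 20% (w/v) sucrose at 5 mL/kg po (water for the normal group). Serum taken 0.5, 1 and 2 h after loading; glucose measured by glucose-oxidase method. Means ± SEM; one-way ANOVA with Dunnett's test.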

The test system of test [2] is Rattus norvegicus. As to the kind of experiment: Inhibition of increase in serum glucose level in sucrose-loaded Wistar rat at 500 mg/kg, po after 0.5 hrs. In kind it is functional. In a few lines: as §1
In test [3] the test system is Rattus norvegicus. The experiment in a line: Inhibition of increase in serum glucose level in sucrose-loaded Wistar rat at 500 mg/kg, po after 2 hrs. Type of test: functional. In a few lines:
as §1

Test [4] concerns Rattus norvegicus. As to the kind of experiment: Inhibition of increase in serum glucose level in sucrose-loaded Wistar rat at 500 mg/kg, po after 1 hr. In kind it is functional. In a few lines:
as §1

For test [5], the system named is Rattus norvegicus. As to the kind of experiment: Inhibition of increase in serum glucose level in sucrose-loaded Wistar rat at 125 mg/kg, po after 0.5 hrs. In kind it is functional. In a few lines: as §1
Test [6] relates to Rattus norvegicus. The experiment in a line: Inhibition of increase in serum glucose level in sucrose-loaded Wistar rat at 125 mg/kg, po after 1 hr. In kind it is functional. An outline of the steps:
as §1

Test [7] has as its system Rattus norvegicus. As to the kind of experiment: Inhibition of increase in serum glucose level in sucrose-loaded Wistar rat at 100 mg/kg, po after 1 hr. Type of test: functional. In a few lines: as §1
The test system of test [8] is Mus musculus. As to the kind of experiment: Suppression of gastric emptying in CMC-Na-loaded mouse at 50 mg/kg, po after 30 mins. Type of test: functional, Stomach. An outline of the steps: (§2)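 Male ddY mice (about 30-32 g) fasted 20-24 h, dosed orally in 5% acacia (10 mL/kg) 30 min before an intragastric meal of 1.5% CMC-Na with 0.05% phenol red (0.5 mL/mouse). Killed 30 min later; stomach homogenized in 0.1 M NaOH, TCA-deproteinized, alkalinized, read at 560 nm. Emptying % calculated against mice killed immediately after the meal. Means ± SEM, Dunnett's test.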

The test system of test [9] is Rattus norvegicus. The experiment in a line: Inhibition of increase in serum glucose level in sucrose-loaded Wistar rat at 100 mg/kg, po after 0.5 hrs. In kind it is functional. An outline of the steps:
as §1

Test [10] deals with Rattus norvegicus. As to the kind of experiment: Inhibition of increase in serum glucose level in sucrose-loaded Wistar rat at 50 mg/kg, po after 0.5 hrs. Type of test: functional. An outline of the steps: as §1
In test [11] the test system is Mus musculus. The experiment in a line: Suppression of gastric emptying in CMC-Na-loaded mouse at 25 mg/kg, po after 30 mins. In kind it is functional, Stomach. An outline of the steps:
as §2

For test [12], the system named is Rattus norvegicus. As to the kind of experiment: Inhibition of increase in serum glucose level in sucrose-loaded Wistar rat at 25 mg/kg, po after 1 hr. Type of test: functional. An outline of the steps:
as §1

The test system of test [13] is Rattus norvegicus. As to the kind of experiment: Inhibition of increase in serum glucose level in sucrose-loaded Wistar rat at 50 mg/kg, po after 1 hr. In kind it is functional. An outline of the steps:
as §1

Test [14] deals with Rattus norvegicus. The experiment in a line: Inhibition of increase in serum glucose level in sucrose-loaded Wistar rat at 50 mg/kg, po after 2 hrs. In kind it is functional. An outline of the steps: as §1
The test system of test [15] is Rattus norvegicus. The experiment in a line: Inhibition of increase in serum glucose level in sucrose-loaded Wistar rat at 100 mg/kg, po after 2 hrs. In kind it is functional. In a few lines: as §1
Test [16] deals with Rattus norvegicus. As to the kind of experiment: Inhibition of increase in serum glucose level in sucrose-loaded Wistar rat at 25 mg/kg, po after 2 hrs. In kind it is functional. An outline of the steps:
as §1

Test [17] concerns Rattus norvegicus. As to the kind of experiment: Inhibition of increase in serum glucose level in sucrose-loaded Wistar rat at 25 mg/kg, po after 0.5 hrs. In kind it is functional. An outline of the steps:
as §1

In test [18] the test system is Rattus norvegicus. As to the kind of experiment: Inhibition of increase in serum glucose level in sucrose-loaded Wistar rat at 12.5 mg/kg, po after 2 hrs. Type of test: functional. An outline of the steps: as §1
Test [19] deals with Rattus norvegicus. As to the kind of experiment: Inhibition of increase in serum glucose level in sucrose-loaded Wistar rat at 12.5 mg/kg, po after 1hr. Type of test: functional. In a few lines:
as §1

Test [20] deals with Rattus norvegicus. As to the kind of experiment: Inhibition of increase in serum glucose level in sucrose-loaded Wistar rat at 12.5 mg/kg, po after 0.5 hrs. Type of test: functional. An outline of the steps: as §1

Consider `CN(C)C(=N)NC(=N)N` [METFORMIN], for which the Activity in the test on Rattus norvegicus [1] stood at 115.5 mg/dL; with Rattus norvegicus [2], 113.1 mg/dL; in the test with Rattus norvegicus [3], 119.8 mg/dL; with Rattus norvegicus [4] it was 105.6 mg/dL; in the test with Rattus norvegicus [5], 134.8 mg/dL; in the test on Rattus norvegicus [6], 136 mg/dL.

As for `C[C@@H]1CC[C@@]2(NC1)O[C@H]1C[C@H]3[C@@H]4CC=C5C[C@@H](O[C@@H]6O[C@H](CO)[C@@H](O[C@@H]7O[C@@H](C)[C@H](O)[C@@H](O)[C@H]7O)[C@H](O)[C@H]6O[C@@H]6O[C@@H](C)[C@H](O)[C@@H](O)[C@H]6O)CC[C@]5(C)[C@H]4CC[C@]3(C)[C@H]1[C@@H]2C` [SOLAMARGINE], the Activity with Rattus norvegicus [7] turned out to be 116.6 mg/dL; with Mus musculus [8] it was 58.4%; with Rattus norvegicus [9], 118.5 mg/dL; in the test with Rattus norvegicus [10] it was 124.3 mg/dL; in the test with Mus musculus [11], 73.7%; in the test with Rattus norvegicus [12], 139.9 mg/dL. Besides, the Activity worked out at 117.1 mg/dL with Rattus norvegicus [13]; 118.7 mg/dL in the test on Rattus norvegicus [14]; 122.3 mg/dL in the test on Rattus norvegicus [15]; 133.7 mg/dL in the test on Rattus norvegicus [16]; 141.7 mg/dL in the test on Rattus norvegicus [17].

`C[C@@H]1CC[C@@]2(NC1)O[C@H]1C[C@H]3[C@@H]4CC=C5C[C@@H](O[C@@H]6O[C@H](CO)[C@H](O)[C@H](O[C@@H]7O[C@H](CO)[C@@H](O)[C@H](O)[C@H]7O)[C@H]6O[C@@H]6O[C@@H](C)[C@H](O)[C@@H](O)[C@H]6O)CC[C@]5(C)[C@H]4CC[C@]3(C)[C@H]1[C@@H]2C` [SOLASONINE]: the Activity was found to be 122.4 mg/dL with Rattus norvegicus [7]; 74.8% in the test on Mus musculus [8]; 124.7 mg/dL in the test on Rattus norvegicus [9]; 132.7 mg/dL in the test on Rattus norvegicus [10]; 75.4% in the test on Mus musculus [11]; 157.6 mg/dL in the test with Rattus norvegicus [12]. The Activity in the test with Rattus norvegicus [13] is 136.7 mg/dL; with Rattus norvegicus [14], 135.4 mg/dL; in the test with Rattus norvegicus [15] it was 121.9 mg/dL; in the test with Rattus norvegicus [16], 129.5 mg/dL; with Rattus norvegicus [17], 158.8 mg/dL.

In the case of `CCCCNC(=O)NS(=O)(=O)c1ccc(C)cc1` [TOLBUTAMIDE], the Activity is 114.9 mg/dL in the test with Rattus norvegicus [18]; 130.5 mg/dL in the test on Rattus norvegicus [19]; 106.3 mg/dL in the test with Rattus norvegicus [12]; 152.6 mg/dL in the test with Rattus norvegicus [20]; 99.5 mg/dL in the test on Rattus norvegicus [16]; 138.1 mg/dL in the test with Rattus norvegicus [17].
